These results are taken from PubChem BioAssay.

The term viability denotes a read-out of living cells in per cent, often relative to untreated cells. What is called inhibition is the relative decrease from the control value, in per cent.

Experiment [1] is described as follows: Her2 expression decrease, cell viability multiplex – SKBR3 breast tumor cells, AlphaScreen, ATP viability, primary screen (AID 461;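 active = Her2 level under about 52% in both replicate screens, with viability over 70% of control, limit read from the data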;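 as to Her2 level: lower value means less Her2 protein in the cells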;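 as to viability: percent of carrier control wells set as 100% viability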). Conditions: SKBR3 Her2 protein level, 18-24 h, measured here: SKBR3 viability, ATP luminescence, at 10 µM. Background: Bead proximity is the source of the signal in Alpha formats.
The target of experiment [2] is Receptor tyrosine-protein kinase erbB-2 (Homo sapiens) (UniProt P04626). Described as above. Conditions: 18-24 h, at 10 µM, stronger effect = lower value.
Experiment [3] in a line: reduced viability of SK-BR-3 breast cancer cells – cell-based, 24 h, human, pilot screen (AID 572;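 active = viability at or below 10% of carrier control in both of two separate runs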;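 also: compound exposure lasted between 18 and 24 h rather than exactly 24 h; 100% = carrier-treated control wells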). Conditions: SK-BR-3 viability, CellTiter-Glo luminescence, at 10 µM, stronger effect = lower value. (In general: In ATP-based viability assays light output follows the ATP content of the culture.)
Experiment [4] is described as follows: HUVEC growth inhibition – cell-based, human, primary screen (AID 575;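 active = viability at or below 30% in both replicate assays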;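 also: 100% = median of untreated cell wells with 0.1% DMSO on each plate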). Particulars: HUVEC proliferation, CellTiter-Glo luminescence, 72 h; at 10 µM; stronger effect = lower value. The method in brief: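 System: primary human umbilical vein endothelial cells; Quantity: 1250 endothelial cells in each well; Buffer or medium: supplemented EBM, 2% fetal bovine serum; Doses: one dose, 10 µM final, 0.1% DMSO; Incubation: 72 h compound incubation; Technique: ATP-based CellTiter-Glo luminescent read; Evaluation: percent of median DMSO-control luminescence; Controls: vehicle and MePR control wells.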

Experiment [5] in a line: H69AR cell proliferation blockers – human, duplicate replicates, primary screen (AID 580).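 Also: 100% = mean luminescence of untreated wells and 0% = no signal.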 Particulars: H69AR lung tumor cells viability, ATP luminescence, 72 h; at 10 µM; stronger effect = lower value.
The nature of experiment [6]: MRP1 drug-resistance reversers in H69AR cells – cell-based, doxorubicin co-treatment, pilot screen (AID 601;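 active = viability loss from added drug above about 55%, and viability with drug at most 40%, in both replicates, limit read from the data, passing the limit was not always enough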). Conditions: CellTiter-Glo, 72 h, at 10 µM; for differential viability (reversal): stronger effect = higher value.
The nature of experiment [7]: yeast transport mutant growth inhibition pilot in 384-well plates, post-Golgi transport modulator project (AID 636; in the data active = inhibition above about 31%). Conditions: absorbance 615 nm, about 18 h, stronger effect = higher value.
Experiment [8] can be described thus: growth suppression of yeast trafficking mutant, preliminary HTS, modulators of trafficking downstream of Golgi apparatus project, 1536-format plate, OD 615 nm (AID 637; in the data active = inhibition above about 30%). Particulars: yeast transport mutant growth, absorbance 615 nm, 18 h; stronger effect = higher value.
Setting [9] is: H69AR cells + 2 uM doxorubicin, measured here: viability with 2 uM doxorubicin, stronger effect = lower value.
The mark [10] stands for this setting: H69AR cells, compound alone cytotoxicity.

Molecules are shown by their SMILES. Active and inactive are the calls of the source.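 The calls were made as follows, unless noted: active = viability at or under a set limit in both replicates, limit being median viability minus 3 SD (cut at about 48% in these data, passing the limit was not always enough); inconclusive = at or under the limit in just one replicate; inactive = at or above the limit in both replicates.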

Receptor tyrosine-protein kinase erbB-2 (Homo sapiens), sequence (P04626 whole entry, looked up): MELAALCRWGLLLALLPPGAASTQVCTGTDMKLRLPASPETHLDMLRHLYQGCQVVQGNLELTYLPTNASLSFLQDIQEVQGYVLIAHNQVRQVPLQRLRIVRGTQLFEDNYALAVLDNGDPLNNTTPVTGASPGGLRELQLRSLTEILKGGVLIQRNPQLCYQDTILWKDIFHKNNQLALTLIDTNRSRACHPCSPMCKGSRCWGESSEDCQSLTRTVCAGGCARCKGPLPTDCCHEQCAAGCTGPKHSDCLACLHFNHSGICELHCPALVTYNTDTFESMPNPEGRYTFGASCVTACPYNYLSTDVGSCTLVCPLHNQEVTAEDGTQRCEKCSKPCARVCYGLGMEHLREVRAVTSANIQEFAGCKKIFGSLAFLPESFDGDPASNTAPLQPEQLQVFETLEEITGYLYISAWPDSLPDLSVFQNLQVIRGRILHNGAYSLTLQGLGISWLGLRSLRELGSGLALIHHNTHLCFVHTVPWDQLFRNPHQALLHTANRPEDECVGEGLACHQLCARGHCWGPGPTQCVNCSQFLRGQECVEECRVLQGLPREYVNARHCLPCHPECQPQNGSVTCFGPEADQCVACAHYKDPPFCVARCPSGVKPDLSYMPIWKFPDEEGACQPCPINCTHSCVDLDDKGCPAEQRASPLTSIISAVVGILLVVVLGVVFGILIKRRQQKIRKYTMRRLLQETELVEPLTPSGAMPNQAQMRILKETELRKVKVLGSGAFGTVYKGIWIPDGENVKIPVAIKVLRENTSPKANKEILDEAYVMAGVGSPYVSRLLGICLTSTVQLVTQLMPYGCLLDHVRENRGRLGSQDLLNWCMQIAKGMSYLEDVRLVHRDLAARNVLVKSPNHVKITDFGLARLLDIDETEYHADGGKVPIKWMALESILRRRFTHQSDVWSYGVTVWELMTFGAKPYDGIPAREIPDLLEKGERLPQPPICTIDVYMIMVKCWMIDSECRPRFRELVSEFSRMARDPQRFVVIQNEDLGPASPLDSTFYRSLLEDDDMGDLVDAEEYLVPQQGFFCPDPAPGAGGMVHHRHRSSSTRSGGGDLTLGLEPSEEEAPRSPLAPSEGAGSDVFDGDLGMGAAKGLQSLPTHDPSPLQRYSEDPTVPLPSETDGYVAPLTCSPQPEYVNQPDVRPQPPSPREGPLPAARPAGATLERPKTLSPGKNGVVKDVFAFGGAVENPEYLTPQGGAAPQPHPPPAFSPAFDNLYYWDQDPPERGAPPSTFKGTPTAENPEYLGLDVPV

As to `CCCC(=O)Nc1nnc(Sc2ccc(N(C)C)cc2)s1`, the viability in experiment [1] is 100%; in experiment [3], 100% (inactive); in experiment [4] it was 80.3% (inactive); in experiment [5], 101% (inactive); in experiment [6] (setting [9]), 85.4%; in experiment [6] (setting [10]), 101%. In experiment [2], the Her2 level is 90% (inactive). Besides, in experiment [6] (H69AR cells + 2 uM doxorubicin), the differential viability (reversal) was 15.3% (inactive). The inhibition in experiment [7] is -5.2% (inactive); in experiment [8], -8.73% (inactive).
Turning to `O=C(NCc1cccs1)C1CCCN(c2ncccn2)C1` (stereo not given), the viability in experiment [1] is 104%; in experiment [3], 104% (inactive); in experiment [4] it was 105% (inactive); in experiment [5], 94.8% (inactive); in experiment [6] (setting [9]), 85.9%; in experiment [6] (setting [10]), 94.8%. Besides, the Her2 level in experiment [2] is 89.5% (inactive). For the same compound, the differential viability (reversal) in experiment [6] (H69AR cells + 2 uM doxorubicin) was 8.86% (inactive). Moreover, the inhibition in experiment [7] is -2.4% (inactive); in experiment [8], -1.94% (inactive).
Turning to `[N-]=[N+]=CC(=O)CC(c1ccccc1)N1C(=O)c2ccccc2C1=O` (stereo not given), the viability in experiment [1] was 93.5%; in experiment [3], 93.5% (inactive); in experiment [4], 97.8% (inactive); in experiment [5], 103% (inactive); in experiment [6] (setting [9]) it was 97%; in experiment [6] (setting [10]), 103%. The Her2 level in experiment [2] was 106% (inactive). For the same compound, the differential viability (reversal) in experiment [6] (H69AR cells + 2 uM doxorubicin) is 5.81% (inactive). For the same compound, the inhibition in experiment [7] is -0.91% (inactive); in experiment [8], -4.29% (inactive).
For the compound `O=c1cc(COn2nnc3ccc(C(F)(F)F)cc32)nc2sccn12`, the viability was 89.5% in experiment [1]; 89.5% (inactive) in experiment [3]; 104% (inactive) in experiment [4]; 85.7% (inactive) in experiment [5]; 105% in experiment [6] (setting [9]); 85.7% in experiment [6] (setting [10]). The Her2 level in experiment [2] is 91.5% (inactive). The differential viability (reversal) in experiment [6] (H69AR cells + 2 uM doxorubicin) is -19.7% (inactive). Further, the values for the inhibition in experiment [7] and in experiment [8] were -1.71% (inactive) and 0.63% (inactive), respectively.
Regarding `CCOc1ccc2[nH]c(=O)c(CN(Cc3ccccc3)C(=O)N3CCCC3)cc2c1`, the viability was 100% in experiment [1]; 100% (inactive) in experiment [3]; 78.4% (inactive) in experiment [4]; 82.1% (inactive) in experiment [5]; 80.1% in experiment [6] (setting [9]); 82.1% in experiment [6] (setting [10]). In addition, the Her2 level in experiment [2] was 77% (inactive). In addition, the differential viability (reversal) in experiment [6] (H69AR cells + 2 uM doxorubicin) is 1.97% (inactive). For the same compound, the results for the inhibition in experiment [7] and in experiment [8] were -2.5% (inactive) and -1.9% (inactive), respectively.
For the compound `CCCCn1cnc2c(cnn2-c2ccc(Cl)cc2)c1=O`, the viability in experiment [1] is 94.5%; in experiment [3], 94.5% (inactive); in experiment [4] it was 99.4% (inactive); in experiment [5], 86.1% (inactive); in experiment [6] (setting [9]), 87.9%; in experiment [6] (setting [10]) it was 86.1%. The Her2 level in experiment [2] was 87% (inactive). The differential viability (reversal) in experiment [6] (H69AR cells + 2 uM doxorubicin) is -1.77% (inactive). Besides, the inhibition in experiment [7] is -3.55% (inactive); in experiment [8], 2.91% (inactive).
Turning to `c1ccc2c(c1)CC(N1CCCCC1)c1ccccc1N2` (stereo not given), the viability in experiment [1] was 79.5%; in experiment [3], 79.5% (inactive); in experiment [4] it was 90.1% (inactive); in experiment [5], 91.5% (inactive); in experiment [6] (setting [9]) it was 86.8%; in experiment [6] (setting [10]) it was 91.5%. Moreover, in experiment [2], the Her2 level is 91% (inactive). In experiment [6] (H69AR cells + 2 uM doxorubicin), the differential viability (reversal) is 4.69% (inactive). For the same compound, the inhibition in experiment [7] is -1.82% (inactive); in experiment [8], -3.93% (inactive).
For `CC(C)CC(=O)CN1C(=O)C2(OCCO2)c2ccccc21`, the viability is 93.5% in experiment [1]; 93.5% (inactive) in experiment [3]; 101% (inactive) in experiment [4]; 89.6% (inactive) in experiment [5]; 95.8% in experiment [6] (setting [9]); 89.6% in experiment [6] (setting [10]). For the same compound, in experiment [2], the Her2 level was 107% (inactive). For the same compound, the differential viability (reversal) in experiment [6] (H69AR cells + 2 uM doxorubicin) was -6.21% (inactive). Also, the figures for the inhibition in experiment [7] and in experiment [8] were -5.14% (inactive) and 1.83% (inactive), respectively.
In the case of `COc1cccc(C(=O)Nc2ccc(C)cc2)c1`, the viability in experiment [1] is 99%; in experiment [3] it was 99% (inactive); in experiment [4] it was 84.6% (inactive); in experiment [5], 92.3% (inactive); in experiment [6] (setting [9]), 88.3%; in experiment [6] (setting [10]), 92.3%. The Her2 level in experiment [2] is 102% (inactive). In addition, in experiment [6] (H69AR cells + 2 uM doxorubicin), the differential viability (reversal) is 3.96% (inactive). Also, the inhibition is -3.47% (inactive) in experiment [7] and -7.46% (inactive) in experiment [8].
As for `Cc1cnc(SCCc2ccncc2)nc1C`, the viability in experiment [1] was 97%; in experiment [3] it was 97% (inactive); in experiment [4], 109% (inactive); in experiment [5] it was 86.6% (inactive); in experiment [6] (setting [9]) it was 76.9%; in experiment [6] (setting [10]) it was 86.6%. For the same compound, the Her2 level in experiment [2] was 109% (inactive). For the same compound, the differential viability (reversal) in experiment [6] (H69AR cells + 2 uM doxorubicin) is 9.61% (inactive). Also, the inhibition is -2.05% (inactive) in experiment [7] and 5.17% (inactive) in experiment [8].
Consider `COc1ccc(S(=O)(=O)N2CCN(CC(=O)Nc3ccc(F)c(F)c3)CC2)cc1`, for which the viability in experiment [1] was 88.5%; in experiment [3] it was 88.5% (inactive); in experiment [4], 75.6% (inactive); in experiment [5], 91.1% (inactive); in experiment [6] (setting [9]), 93.9%; in experiment [6] (setting [10]) it was 91.1%. Also, the Her2 level in experiment [2] is 86% (inactive). Moreover, the differential viability (reversal) in experiment [6] (H69AR cells + 2 uM doxorubicin) was -2.83% (inactive). The inhibition in experiment [7] is -1.73% (inactive); in experiment [8], -1.94% (inactive).
With `COC(=O)c1ccccc1S(=O)(=O)N(CCCO)Cc1cc2c(C)ccc(C)c2[nH]c1=O`, the viability in experiment [1] is 84.5%; in experiment [3] it was 84.5% (inactive); in experiment [4], 75.3% (inactive); in experiment [5], 79.3% (inactive); in experiment [6] (setting [9]), 81.6%; in experiment [6] (setting [10]), 79.3%. Also, the Her2 level in experiment [2] is 106% (inactive). Also, in experiment [6] (H69AR cells + 2 uM doxorubicin), the differential viability (reversal) is -2.33% (inactive). In addition, the inhibition in experiment [7] is -4.73% (inactive); in experiment [8] it was -5.25% (inactive).
Regarding `COC(=O)C(CC(C)C)NC(=O)CSc1nc(-c2ccccc2)c(C#N)c(=O)[nH]1` (stereo not given), the viability in experiment [1] is 110%; in experiment [3] it was 110% (inactive); in experiment [4], 107% (inactive); in experiment [5] it was 108% (inactive); in experiment [6] (setting [9]) it was 100%; in experiment [6] (setting [10]), 108%. Moreover, the Her2 level in experiment [2] is 90% (inactive). In experiment [6] (H69AR cells + 2 uM doxorubicin), the differential viability (reversal) was 7.26% (inactive). Besides, the inhibition in experiment [7] was -3.12% (inactive); in experiment [8] it was 4.1% (inactive).
For the compound `Cc1cc(N2CCC3(CC2)OCCO3)n2nc(C)c(-c3ccc(Cl)cc3)c2n1`, the viability in experiment [1] is 84.5%; in experiment [3], 84.5% (inactive); in experiment [4], 71.9% (inactive); in experiment [5] it was 90.9% (inactive); in experiment [6] (setting [9]), 78.4%; in experiment [6] (setting [10]), 90.9%. In experiment [2], the Her2 level is 84% (inactive). The differential viability (reversal) in experiment [6] (H69AR cells + 2 uM doxorubicin) was 12.5% (inactive). Moreover, the values for the inhibition in experiment [7] and in experiment [8] were -5.68% (inactive) and 2.38% (inactive), respectively.
As to `NC(=O)C1CCN(CC(=O)N2c3ccccc3CCc3ccccc32)CC1`, the viability is 117% in experiment [1]; 117% (inactive) in experiment [3]; 103% (inactive) in experiment [4]; 93.9% (inactive) in experiment [5]; 92.3% in experiment [6] (setting [9]); 93.9% in experiment [6] (setting [10]). In addition, in experiment [2], the Her2 level was 114% (inactive). Besides, the differential viability (reversal) in experiment [6] (H69AR cells + 2 uM doxorubicin) is 1.55% (inactive). Moreover, the values for the inhibition in experiment [7] and in experiment [8] were -5.53% (inactive) and 5.25% (inactive), respectively.
